Compound activity (PubChem)
T cruzi repl: blocks replication of Trypanosoma cruzi | AID 1885 | inhibition, % (concentration not given with the values) | 300,000 compounds, 1.4% hits | T. cruzi beta-gal in NIH3T3, luminescence, 90 h;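 active means mean inhibition across valid replicates above about 55%, limit read from the data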;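 further: signal also drops with host cell toxicity which is not excluded here; 0% = plate median of DMSO wells and 100% = zero luminescence signal; higher percent means less beta-gal luminescence so fewer parasites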
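Read-out: Parasite load inhibition, % | Test system: Mouse NIH/3T3 fibroblasts infected with β-gal-expressing T. cruzi Tulahuen C4 | Amount: 5,000 cells/well | Medium: DMEM, 2% fetal bovine serum | Signal: GalScreen β-gal luminescence, detergent lysis, 60 min | Timing: 3 h attach, ≥90 h co-culture | Also added: Tulahuen C4 trypomastigotes, 5000/well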
Jurkat NFkB inh: lowers PMA/ionomycin-induced NF-kB signal in Jurkat cells; inhibition, % at 4 µM; 330,000 compounds, 0.53% hits; AID 435003; PMA/ionomycin-induced NF-kB luciferase reporter, luminescence; in the data active means inhibition above about 50%
GPR7 antag: antagonists of human GPR7 (neuropeptides B/W receptor 1); GPR7-expressing cells, fluorescence antagonist assay; inhibition, % at 4.4 µM; 290,000 compounds, 1.1% hits; AID 1861; in the data active means inhibition above about 16%, passing the limit was not always enough;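 further: cells stimulated with the agonist NPW; 0% = agonist with vehicle and 100% = vehicle without agonist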
Target sequence (P48145 whole entry, looked up): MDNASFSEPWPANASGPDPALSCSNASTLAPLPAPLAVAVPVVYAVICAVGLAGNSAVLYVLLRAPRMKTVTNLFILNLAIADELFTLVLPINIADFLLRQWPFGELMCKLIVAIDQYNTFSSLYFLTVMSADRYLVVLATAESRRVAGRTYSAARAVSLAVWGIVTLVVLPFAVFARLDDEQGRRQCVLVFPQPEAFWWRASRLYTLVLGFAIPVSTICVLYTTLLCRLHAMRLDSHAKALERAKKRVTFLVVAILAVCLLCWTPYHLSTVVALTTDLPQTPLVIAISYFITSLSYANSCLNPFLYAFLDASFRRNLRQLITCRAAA
HSF1 activator: increases HSF-1 driven luciferase reporter signal. NIH3T3-HGL HSF-1 luciferase reporter, MG132, 8 h; 100% = twice DMSO control signal. activation, % at 9 µM. 300,000 compounds, 1.7% hits. AID 504408;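 active means mean replicate activation of at least 50% with a set share of replicates each reaching 50%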;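 further: 0% = median of the neutral control wells and 100% = twice that signal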
697 NFkB inh: inhibitors of the PMA/ionomycin-induced NF-kB reporter in 697 B cells | 697 B-cell NF-kB luciferase reporter, 16 h | inhibition, % at 4 µM | 330,000 compounds, 0.33% hits | AID 435022; in the data active means inhibition above about 35%
HSF1 inhib: HSF1 inhibition. NIH3T3-HGL HSE-luciferase, MG132-induced, luminescence 8 h; stronger effect = lower value. activity change, negative = inhibition, % at 7.5 µM (by protocol). 300,000 compounds, 0.77% hits. AID 2098;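 active means more than half of replicate wells show activity change below -50%, luminescence cut by over half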;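 further: luciferase reports HSF-1 transcriptional activity via heat shock element; 0% = median of DMSO wells and -100% = zero luminescence signal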
* marks the source's active call; other numbers are inactive results; · = no result shown. This is a sample that favours compounds with a hit; in the whole collection about 4.8% have one here.

SMILES	T cruzi repl	Jurkat NFkB inh	GPR7 antag	HSF1 activator	697 NFkB inh	HSF1 inhib
Cc1ccc2c(C(=O)CSc3ccccc3)c(C)[nH]c2c1	-5.4	-48.7	-4.9	54.6*	-70.4	24.3
CCc1cccc(CC)c1NC(=O)Cn1c(-c2ccccc2Cl)nc2ccccc21	5.8	3.9	18.5*	13.6	-4.9	13.2
CCOc1cc(CNCc2ccncc2)cc(Br)c1OCc1ccc(F)cc1	51.3	13.4	-2.3	6.7	-45.3	11.6
Cc1cc(C)c(S(=O)(=O)N2CCN(c3ccc([N+](=O)[O-])c(-n4nc(C)cc4C)c3)CC2)c(C)c1	60.8*	4.3	2.0	6.0	11.0	7.6
C/C(Cn1nnc([N+](=O)[O-])n1)=N\NC(=O)c1ccncc1	57.3*	-2.4	-7.3	-12.2	9.1	-1.7
CC(=O)c1ccc(NC(=O)C(C)O/N=C(\N)c2ccccc2)cc1 (stereo not drawn)	·	2.5	·	·	-0.1	·
C/C(=N\NC(=O)COc1ccccc1-c1ccccc1)c1ccc(O)cc1O	77.4*	2.5	-7.1	23.1	16.6	9.1
CC1CN(C(=O)COC(=O)Cc2c(Cl)cccc2Cl)CC(C)O1 (stereo not drawn)	·	7.3	·	·	6.3	·
O=C(Nc1cccc(O)c1)c1ccc(S(=O)(=O)N2CCCCCC2)cc1	-5.5	-25.9	5.2	74.9*	7.0	36.3
Fc1ccc(-c2csc3[n+]2CCS3)cc1	-4.1	-1.3	4.3	-16.6	2.5	-1.0
O=C(NN(c1ccccc1)c1ccccc1)c1ccc([N+](=O)[O-])o1	63.6*	24.5	3.0	47.8	-16.2	35.1
CC(C)(C)c1cc(CCC(=O)NCC2CCCO2)cc(C(C)(C)C)c1O (stereo not drawn)	17.2	-0.7	-2.7	-15.4	-7.9	-2.4
Cc1cc(C)cc(OCC(O)CN2C(=O)NC(C)(C)C2=O)c1 (stereo not drawn)	-8.1	0.1	-6.9	64.1*	12.4	35.6
CCOC(=O)c1c(NC(=O)CC)sc(C(=O)N2CCCCC2)c1C	6.2	-13.7	-10.8	·	2.7	·
Cc1ccc(OCCn2ncc3ccccc3c2=O)c(C)c1	-1.6	-17.4	5.3	10.4	3.1	-5.3
Cc1ccc(CN2CCC(CNC(=O)Nc3ccccc3F)CC2)cc1	37.4	21.6	-4.8	3.2	15.7	2.0
COc1ccc(CCn2c(=O)[nH]c3cc(C(=O)N4CCN(c5ccccn5)CC4)ccc3c2=O)cc1OC	-16.9	16.5	-24.4	-15.9	8.3	0.2
COCC(=O)NC1CC(C)(C)Cc2c1cnn2-c1ccc(F)cc1 (stereo not drawn)	-7.6	1.1	-4.6	-0.7	-10.9	2.5
COc1ccc(C(=O)Nc2ccc3ccccc3c2)cc1OC	-4.9	-107.9	3.3	63.6*	-104.4	25.5
CCc1ccc(NC(=O)CSc2nc3n[nH]c(C)c3c(=N)n2-c2cccc(OC)c2)cc1	9.1	19.5	-7.7	68.6*	3.8	40.0
Cc1nc2ccccc2c(=O)n1NC(=O)Cc1ccccc1	·	·	8.3	·	·	·
O=C(CCCCn1c(=O)c2ccccc2n(Cc2ccccc2)c1=O)NC1CCN(Cc2ccccc2)CC1	59.4*	3.0	6.9	-0.7	-10.6	1.6
CCn1cc(C(=O)O)c(=O)c2cc(F)c(N3CCN(C(=S)NC(=O)c4ccc(OC)cc4)CC3)cc21	-3.6	6.8	-13.3	-17.1	13.1	-6.7
O=C(O)c1ccc([N+](=O)[O-])c(CS(=O)(=O)c2ccc(Cl)cc2)c1	-15.5	-12.7	-8.4	-13.6	9.1	2.1
O=C(O)CCCCCNC(=O)CSc1nnc(-c2ccco2)n1-c1ccccc1	-1.4	11.2	-16.7	2.8	7.5	4.2
Cc1cc(S(=O)(=O)N2CCN=C2c2ccccc2)c(C)cc1Cl	-4.4	5.3	-6.0	-71.5	15.5	-62.6*
CCN1C(=O)c2cccc3c(S(=O)(=O)Nc4ncccc4C)ccc1c23	8.9	7.5	-2.0	88.7*	33.6	41.0
Cc1c(Cl)cccc1NC(=O)Nc1cnccn1	8.1	23.9	6.2	-72.1	-13.8	-64.2*
CN(CCCCCCCCCCN(C)C(=O)Oc1cccc([N+](C)(C)C)c1)C(=O)Oc1cccc([N+](C)(C)C)c1	·	-2.2	·	·	-24.7	·
CN1CCC(OC(=O)c2ccccc2)CC1	60.3*	-8.6	-15.2	-1.2	-4.7	-5.3
